Laboratory results from publication PMC2842456 (ACS chemical biology, 2010).

B1: SUMO without an attached peptide: yeast SUMO with no attached peptide (protein, UniProt Q12306 2-98, looked up)
Ubiquitin-like protein SMT3: SDSEVNQEAKPEVKPEVKPETHINLKVSDGSSEIFFKIKKTTPLRRLMEAFAKRQGKEMDSLRFLYDGIRIQADQTPEDLDMEDNDIIEAHREQIGG

Test system: wild-type clamp sensor
Format: binding
Conditions: ligand titration with wild-type clamp sensor (Figure 2F)
How it was run: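 CyPet–clamp–YPet fusion, expressed in E. coli BL21(DE3) and Ni-affinity purified, used at 140 nM unless noted. Titrated with SUMO fusions (target-peptide fusion, bare SUMO, unrelated-peptide fusion). Samples were degassed, then incubated 30 min at 25 °C in the dark. Excitation 415 nm; FRET ratio taken as 527/475 nm emission, plotted against ligand concentration.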

Molecule | Effect on the FRET ratio of the wild-type sensor (in words)
GGDVHVNATYVNVKSVA [SUMO fused with an unrelated peptide] | no significant effect on the FRET ratio
B1 | no significant effect on the FRET ratio
